From PubChem BioAssay
proKLK7 act: activators of human kallikrein-7 zymogen | P49862 | purified proKLK7, EDANS-DABCYL substrate fluorescence; 100% is mature enzyme control, 0% vehicle | activation, % at 7 µM | hit rate 0.9% among 370,000;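 active = activation above the mean of all tested compounds plus 3 SD, computed per campaign excluding outliers beyond control limits, cut at about 13% in these data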
RanGTP-Impb inh: inhibitors of RanGTP-importin-beta interaction, primary screen, biochemical, FRET, CFP-Ran, YFP-importin-beta, homogeneous. cell-free CFP-Ran/YFP-importin-beta FRET ratio. inhibition, % (concentration not given with the values). hit rate 1.1% among 300,000. AID 2216;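 active = more than half of the replicate wells show a fall in the fluorescence ratio signal beyond about 16%, limit read from the data, passing the limit was not always enough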
Runt-SMMHC FRET: inhibitors of human RUNX1 Runt domain binding to CBFb-SMMHC; Q01196+Q13951; Cerulean-Runt/Venus-CBFb-SMMHC FRET ratio 530/480, 1 h; inhibition, % at 20 µM; hit rate 0.74% among 220,000; AID 1434;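 active = mean inhibition across duplicate retests at 20 µM reaching about 50%, limit read from the data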;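 note: inhibitors lower the FRET ratio by blocking Runt binding to CBFb-SMMHC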
Runt-CBFb FRET: inhibitors of human RUNX1 Runt domain binding to CBFb. Cerulean-Runt/Venus-CBFb FRET ratio 530/480, 1 h. inhibition, % at 20 µM. Q01196+Q13951. AID 1496. hit rate 0.46% among 220,000;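 active = inhibition over about 50% at 20 µM in the single-dose screen, limit read from the data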
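test system = Cerulean-tagged RUNX1 Runt domain (FRET donor) fusion protein | reagent = Venus-CBFb binding partner, 100 nM | incubation = protein complex preformed 1 h, compound exposure 1 h, room temperature, dark | detection = FRET fluorescence | read-out basis = loss of energy transfer signal | controls = 5 µM unlabeled CBFb as full-inhibition high control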
AI-2 QS modul: modulates the Vibrio harveyi AI-2 quorum sensing system. AID 2094. activity change, % at 7.5 µM. hit rate 0.4% among 300,000. Vibrio harveyi JMH597 AI-2 luminescence/OD600 ratio, 9 h; hits give low values; strain lacks LuxN and CqsS sensors; 0 = neutral-control median; in the data active = activity change below about -75%, passing the limit was not always enough;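 note: luminescence divided by OD600 gain over 9 h not by final OD600 alone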
Wee1 stabilizer: blocks degradation of human Wee1 kinase; reporter increase, % at 5 µM; AID 1321; HeLa Luc-Wee1K328M stability, luciferase luminescence; 100% = proteasome inhibitor MG132 effect; P30291; hit rate 1.2% among 220,000;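 active = activation above the mean of all tested compounds plus 3 SD, set per screening run, cut at about 8.8% in these data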;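 note: cells exposed to compound for 20 h before luminescence read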
Target sequence (P30291 whole entry K328M): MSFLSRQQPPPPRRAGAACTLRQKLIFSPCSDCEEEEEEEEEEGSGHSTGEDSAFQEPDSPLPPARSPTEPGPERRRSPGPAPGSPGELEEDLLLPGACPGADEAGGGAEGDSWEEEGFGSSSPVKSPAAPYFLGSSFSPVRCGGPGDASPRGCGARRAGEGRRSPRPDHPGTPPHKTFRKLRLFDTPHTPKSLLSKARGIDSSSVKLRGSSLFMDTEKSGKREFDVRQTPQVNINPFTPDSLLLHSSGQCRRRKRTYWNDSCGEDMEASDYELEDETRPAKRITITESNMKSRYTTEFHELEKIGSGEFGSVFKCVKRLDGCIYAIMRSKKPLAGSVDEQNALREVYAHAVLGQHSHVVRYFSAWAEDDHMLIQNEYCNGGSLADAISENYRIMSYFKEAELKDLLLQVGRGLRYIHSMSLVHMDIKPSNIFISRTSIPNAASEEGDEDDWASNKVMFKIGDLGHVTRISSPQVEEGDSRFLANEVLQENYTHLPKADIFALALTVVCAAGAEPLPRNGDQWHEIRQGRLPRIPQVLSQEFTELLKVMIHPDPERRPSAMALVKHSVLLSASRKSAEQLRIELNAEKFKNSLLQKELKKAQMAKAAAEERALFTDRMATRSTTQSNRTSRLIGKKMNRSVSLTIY
Hits are given with their value; 0 = inactive; ? = inconclusive; - = no result shown. Sampled rows, rich in hits. Any-hit rate of the full collection: about 2.9%.

SMILES	proKLK7 act	RanGTP-Impb inh	Runt-SMMHC FRET	Runt-CBFb FRET	AI-2 QS modul	Wee1 stabilizer
CN1OC2C(=O)N(c3ccccc3)C(=O)C2C1c1ccc(F)cc1 (configuration not stated)	0	0	0	0	0	17
O=C(OCCN(C1=NS(=O)(=O)c2ccccc21)c1ccccc1Cl)c1ccc(Cl)cc1	0	0	0	0	0	9.7
CC1(C(=O)NNC(=O)c2ccc(=O)oc2)CC1Br (configuration not stated)	0	0	84	0	0	0
OCCCNc1c2ccccc2nc2ccccc12	0	51	-	-	0	-
Cc1ccc2oc(/N=C(\N)NC(=O)C3CC3)nc2c1	0	0	0	0	0	9.3
Cc1ccc(C(=O)NCCn2c(N)c(C#N)c3nc4ccccc4nc32)cc1	0	58	79	98	0	0
CCN(CC)c1ccc(/C=N/NC(=O)c2cccc(S(=O)(=O)N3CCOCC3)c2)c(O)c1	0	0	92	0	0	0
O=C(CC1Sc2ccccc2NC1=O)NCc1ccc(Cl)cc1 (configuration not stated)	0	0	0	0	0	0
Cc1c(Cl)cccc1Nc1ncccc1C(=O)OCC(O)CO (configuration not stated)	-	19	0	0	0	0
C[C@@H]1CNC(=O)c2c(C(=O)N3CCN(c4ccccc4)CC3)ncn21	0	-	-	-	-	-
COc1ccc(C(=O)/C=C/Nc2ccc(S(=O)(=O)Nc3nc(C)cc(C)n3)cc2)cc1OC	0	0	67.0	0	0	0
CCNC(=O)/C(C#N)=C/c1c(N2CCN(c3ccccc3)CC2)nc2c(C)cccn2c1=O	0	20	-	-	0	-
COc1cc(C2SCCS2)cc(Br)c1Oc1ncccc1[N+](=O)[O-]	0	0	0	0	0	13
COc1cc(C)c(C2NC(=O)c3ccccc3N2)cc1C (configuration not stated)	0	-	-	-	-	-
Cc1ccc(Nc2c(F)c(F)c(F)c(F)c2C(=O)O)cc1	0	0	0	0	0	13.5
CC1(C)N([O-])C(c2ccccc2)=C[N+](=O)C1(C)C	0	?	0	0	0	9.3
N=c1oc2cc(O)ccc2cc1C(=O)Nc1ccc(Br)cc1	0	167.1	-	-	0	-
COC(=O)C[C@H]1CC[C@@H]2[C@H](COc3ccc(NC(=O)NCc4ccccc4)cc3C(=O)N2C)O1	0	-	-	-	-	-
COC(=O)Cn1c(C)nc2ccccc21	0	0	0	0	0	0
O=C(Nc1ccc(Nc2ccccc2)cc1)c1ccc(F)cc1	0	0	-	-	-88	-
CC1(C)CC(=O)C=C(Nc2ccc(C(=O)O)cc2)C1	0	29	0	0	0	0
Cn1c(C(=O)N2CCCc3ccccc32)cc2c(=O)n3ccccc3nc21	-	0	0	0	0	0
Cc1ccc(S(=O)(=O)c2cnc3cc(C)nn3c2N)cc1	0	0	0	0	-90	0
CC1CCc2c(C(=O)NCc3ccccn3)csc2C1 (configuration not stated)	0	0	0	0	0	9.0
COC(=O)C1=C(C)N(C)C(=NCc2cc(OC)c(OC)c(OC)c2)NC1c1cccc(C(F)(F)F)c1 (configuration not stated)	0	-	-	-	-	-
SMILES	proKLK7 act	RanGTP-Impb inh	Runt-SMMHC FRET	Runt-CBFb FRET	AI-2 QS modul	Wee1 stabilizer
COc1ccc(N2CCC(CNC(=S)Nc3c(C)cc(C)cc3C)C2)cc1 (configuration not stated)	0	0	0	0	0	0
Cc1ccccc1C(=O)Nc1ccc(N2CCCC2)cc1	0	?	0	0	0	10
CCNC(=O)c1cc2c(=O)n3cccc(C)c3nc2n(CCc2ccccc2)c1=N	0	186	62	0	0	0
O=C(COC(=O)CCc1nc2ccccc2c(=O)[nH]1)Nc1ccccc1	0	-	-	-	-	-
CCOC(=O)c1c(NC(=S)N2CCCCC2)sc2c1CCN(C(=O)OCC)C2	0	0	0	0	0	0
COC(=O)c1cc2c(-c3ccccc3)cc3ccccn3c-2c1C(=O)OC	0	0	54	0	0	0
COc1ccc(-c2cc(=O)oc3cc(OC(C)C(=O)O)ccc23)cc1 (configuration not stated)	0	0	0	0	0	0
N#Cc1c(N)n(-c2ccc(O)cc2)c2nc3ccccc3nc12	0	?	0	0	0	0
CC1CCc2[nH]c3ccc(C(=O)N(C)CC(=O)Nc4ccccc4Br)cc3c2C1 (configuration not stated)	0	0	-	-	0	-
